Assay [1] deals with Aspergillus flavus. Briefly: Antifungal activity against Aspergillus flavus assessed as mycelial growth at 20 uL after 4 to 12 days by agar disk diffusion method relative to untreated control. It is filed as functional. A digest of the protocol:
(§1)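 Aspergillus flavus, isolated from feeds, was grown on PDA plates seeded with 6 mm mycelial plugs from 10-day cultures. Three paper disks per dish carried either 60 µL pure essential oil or 60, 40 or 20 µL of single major oil constituents. Plates were sealed and incubated in the dark at 22 °C. Average colony diameter was read at 4, 8 and 12 days against water-impregnated disk controls.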

Assay [2] has as its system Aspergillus flavus. Briefly: Antifungal activity against Aspergillus flavus assessed as mycelial growth at 60 uL after 4 to 12 days by agar disk diffusion method relative to untreated control. It is filed as functional. A digest of the protocol: as §1
Background: In agar diffusion tests the substance spreads into inoculated agar from a disc or well.

As to `CC1=CC[C@H](C(C)C)C=C1` [ALPHA-PHELLANDRENE], the Activity in assay [1] and in assay [2] was 0% each time.
Turning to `CC1=CC=C(C(C)C)CC1` [ALPHA-TERPINENE], the Activity in assay [1] and in assay [2] was 0% throughout.
Turning to `CC1=CC[C@@H](C(C)(C)O)CC1` [ALPHA-TERPINEOL], the Activity in assay [1] and in assay [2] was 100% throughout.
In the case of `CC1=CCC(C(C)C)=CC1` [GAMMA-TERPINENE], the Activity in assay [1] and in assay [2] was 0% throughout.
Turning to `CC1=CCC(O)(C(C)C)CC1` (configuration not stated) [TERPINEOL], the Activity in assay [1] and in assay [2] was 100% each time.
Take `CC1=CCC(=C(C)C)CC1` [TERPINOLENE]: the Activity in assay [1] and in assay [2] was 0% each time.
